Reference: ChEMBL document CHEMBL1140923, “Discovery of imidazo[1,2-b]thiazole derivatives as novel SIRT1 activators” (J Med Chem, 2009)
Activity calls are given as the source filed them. The calls are words filed in the database; no cut-off is given here.

Experiments:
[1] = biological target: T1, Alpha-2A adrenergic receptor (Homo sapiens, UniProt P08913); assay: Inhibition of adrenergic alpha2A receptor
T1 sequence (P08913 whole entry): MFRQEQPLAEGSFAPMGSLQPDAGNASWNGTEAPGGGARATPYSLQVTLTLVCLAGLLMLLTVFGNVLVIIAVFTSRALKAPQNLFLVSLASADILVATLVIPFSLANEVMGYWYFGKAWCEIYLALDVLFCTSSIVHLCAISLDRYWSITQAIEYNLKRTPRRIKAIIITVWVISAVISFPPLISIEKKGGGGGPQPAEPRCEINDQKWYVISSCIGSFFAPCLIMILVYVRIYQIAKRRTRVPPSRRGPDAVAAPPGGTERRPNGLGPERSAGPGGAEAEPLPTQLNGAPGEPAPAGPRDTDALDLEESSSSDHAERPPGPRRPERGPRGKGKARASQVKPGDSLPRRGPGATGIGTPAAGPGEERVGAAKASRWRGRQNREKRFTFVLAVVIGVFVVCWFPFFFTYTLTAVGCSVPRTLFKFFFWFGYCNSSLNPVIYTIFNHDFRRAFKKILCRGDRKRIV

Mus musculus [2] = assay: Liver toxicity in diet-induced obesity C57BL/6 mouse model at 100 mg/kg, po daily once after 10 weeks; type: organism-based; design: dose 100 mg/kg, route oral; conditions: in vivo, 1680 h
Procedure, shortened: (§1)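 Male C57BL/6 mice were fed a 60%-fat diet from 9 weeks of age until about 40 g, in groups of 6-10. They were dosed by oral gavage once daily in 2% HPMC + 0.2% DOSS, with 29 at 100 mg/kg and rosiglitazone at 5 mg/kg, alongside vehicle groups on lean and high-fat diet. Fed glucose was read at weeks 2, 4, 6, 8 and 10. Clinical chemistry and hematology were also measured. Analysis by ANOVA.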

Salmonella typhimurium [3] = assay: Mutagenic activity in Salmonella Typhimurium TA98 in absence of S9 activation; type: toxicity, organism-based; conditions: salmonella enterica subsp. enterica serovar typhimurium
Mus musculus [4] = assay: Toxicity in diet-induced obesity C57BL/6 mouse model assessed as hematocrit at 100 mg/kg, po daily once for 10 weeks; type: organism-based; design: dose 100 mg/kg, route oral; conditions: in vivo, 1680 h; procedure, shortened: as §1
Salmonella typhimurium [5] = assay: Mutagenic activity in Salmonella Typhimurium TA98 in presence of S9 activation; type: toxicity, organism-based; conditions: salmonella enterica subsp. enterica serovar typhimurium
Mus musculus [6] = assay: Antidiabetic activity in diet-induced obesity C57BL/6 mouse model assessed as reduction of plasma insulin level at 100 mg/kg, po daily once after 10 weeks
Mus musculus [7] = assay: Toxicity in diet-induced obesity C57BL/6 mouse model assessed as white blood count at 100 mg/kg, po daily once for 10 weeks; type: organism-based; design: dose 100 mg/kg, route oral; conditions: in vivo, 1680 h; procedure, shortened: as §1
[8] = Oral bioavailability in Sprague-Dawley rat at 100 mg/kg; type: ADME, organism-based; conditions: in vivo
Procedure, shortened: (§2)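 Male Sprague-Dawley rats (250 g, 3 per dose group) received 100 mg/kg by oral gavage in 2% HPMC + 0.2% DOSS, or 10 mg/kg iv by tail vein in 10% ethanol/40% PEG/50% H2O. Blood was drawn at 0.033-24 h postdose for drug levels.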

Mus musculus [9] = assay: Antidiabetic activity in diet-induced obesity C57BL/6 mouse model assessed as reduction of fed blood glucose level at 100 mg/kg, po daily once relative to control
[10] = Terminal half life in Sprague-Dawley rat at 100 mg/kg, po or 10 mg/kg, iv; type: ADME, organism-based; conditions: in vivo, read-out: beta t1/2 (converted); procedure, shortened: as §2
Mus musculus [11] = assay: Antidiabetic activity in diet-induced obesity C57BL/6 mouse model assessed as reduction of plasma insulin level at 100 mg/kg, po daily once after 10 weeks; type: functional, organism-based; design: dose 100 mg/kg; procedure, shortened: as §1
Mus musculus [12] = assay: Antidiabetic activity in ob/ob mouse model assessed as reduction of fasting blood glucose level at 100 mg/kg, po daily once after 1 week relative to control; type: functional, organism-based; design: dose 100 mg/kg
Procedure, shortened: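 ob/ob mice received at 6 weeks of age were kept on a 60%-fat diet from at least 1 week before the study. They were sorted by body weight and glucose, then gavaged once daily with 100 mg/kg or vehicle (2% HPMC + 0.2% DOSS). Fasting blood glucose was measured. Analysis by one-way ANOVA with Dunnett's test.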

Cytochrome P450 2D6 = Cytochrome P450 2D6 (Homo sapiens, UniProt P10635); assay: Inhibition of CYP2D6 at 25 uM; type: ADME
Procedure, shortened: (§3)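 Inhibition of CYP isozymes was tested up to a highest concentration of 25 µM.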

Cytochrome P450 2C19 = Cytochrome P450 2C19 (Homo sapiens, UniProt P33261); assay: Inhibition of CYP2C19 at 25 uM; type: ADME; procedure, shortened: as §3
Mus musculus [13] = assay: Antidiabetic activity in diet-induced obesity C57BL/6 mouse model assessed as reduction of plasma insulin level at 100 mg/kg, po daily once after 2 weeks; type: functional, organism-based; design: dose 100 mg/kg; procedure, shortened: as §1
Salmonella typhimurium [14] = assay: Mutagenic activity in Salmonella Typhimurium TA100 in absence of S9 activation; type: toxicity, organism-based; conditions: salmonella enterica subsp. enterica serovar typhimurium
Rattus norvegicus [15] = assay: Antidiabetic activity in genetic Zucker fa/fa rat model assessed as reduction of glucose production at 100 mg/kg, po daily once after 3 weeks by pyruvate tolerance test; type: functional, organism-based; design: dose 100 mg/kg
Procedure, shortened: (§4)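 Male Zucker fa/fa rats, housed singly, were gavaged daily from 7 weeks of age with 100 mg/kg or vehicle (2% HPMC + 0.2% DOSS), 5 per group. Fed tail-vein glucose was taken on day 22. Also on day 22, after an overnight fast, sodium pyruvate 1 g/kg was given ip and glucose was read at 0-90 min.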

Salmonella typhimurium [16] = assay: Mutagenic activity in Salmonella Typhimurium TA100 in presence of S9 activation; type: toxicity, organism-based; conditions: salmonella enterica subsp. enterica serovar typhimurium
Rattus norvegicus [17] = assay: Antidiabetic activity in genetic Zucker fa/fa rat model assessed as increase in glucose disposal rate at 100 mg/kg, po daily once after 4 weeks by hyperinsulinemic-euglycemic clamp; type: functional
Procedure, shortened: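 Zucker fa/fa rats, cannulated 5 days beforehand and fasted 8 h, underwent the clamp after 4 weeks of dosing. [3-3H]glucose tracer was primed and infused, then insulin 25 (mU/kg)/min was started. Variable 50% dextrose held blood glucose at 100 mg/dL over 120 min, with tracer specific activity sampled at 110 and 120 min.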

Mus musculus [18] = assay: Toxicity in diet-induced obesity C57BL/6 mouse model assessed as red blood count at 100 mg/kg, po daily once for 10 weeks; type: organism-based; design: dose 100 mg/kg, route oral; conditions: in vivo, 1680 h; procedure, shortened: as §1
[19] = Terminal half life in C57BL/6 mouse at 100 mg/kg, po or 10 mg/kg, iv; type: ADME, organism-based; conditions: in vivo, read-out: beta t1/2 (converted)
Procedure, shortened: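 Male C57BL/6 mice (18-22 g; 3 per dose group per time point), given 100 mg/kg po as the hydrochloride salt in 2% HPMC + 0.2% DOSS, or 10 mg/kg iv by tail vein in 10% ethanol/40% polyethylene glycol/50% H2O. Plasma was taken at 5, 30, 120 and 360 min after dosing and drug levels were measured.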

[20] = biological target: Voltage-gated inwardly rectifying potassium channel KCNH2 (Homo sapiens, UniProt Q12809); assay: Inhibition of human ERG by patch clamp method
Procedure, shortened: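 hERG was measured by patch clamp.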

Mus musculus [21] = assay: Toxicity in diet-induced obesity C57BL/6 mouse model assessed as hemoglobin at 100 mg/kg, po daily once for 10 weeks; type: organism-based; design: dose 100 mg/kg, route oral; conditions: in vivo, 1680 h; procedure, shortened: as §1
Cytochrome P450 3A4 = Cytochrome P450 3A4 (Homo sapiens, UniProt P08684); assay: Inhibition of CYP3A4 at 25 uM; type: ADME; procedure, shortened: as §3
[22] = Inhibition of sodium channel site 2
Rattus norvegicus [23] = assay: Antidiabetic activity in genetic Zucker fa/fa rat model assessed as reduction of fed blood glucose level at 100 mg/kg, po daily once after 3 weeks relative to control; type: functional, organism-based; design: dose 100 mg/kg; procedure, shortened: as §4

Chain of Voltage-gated inwardly rectifying potassium channel KCNH2 (Q12809 whole entry): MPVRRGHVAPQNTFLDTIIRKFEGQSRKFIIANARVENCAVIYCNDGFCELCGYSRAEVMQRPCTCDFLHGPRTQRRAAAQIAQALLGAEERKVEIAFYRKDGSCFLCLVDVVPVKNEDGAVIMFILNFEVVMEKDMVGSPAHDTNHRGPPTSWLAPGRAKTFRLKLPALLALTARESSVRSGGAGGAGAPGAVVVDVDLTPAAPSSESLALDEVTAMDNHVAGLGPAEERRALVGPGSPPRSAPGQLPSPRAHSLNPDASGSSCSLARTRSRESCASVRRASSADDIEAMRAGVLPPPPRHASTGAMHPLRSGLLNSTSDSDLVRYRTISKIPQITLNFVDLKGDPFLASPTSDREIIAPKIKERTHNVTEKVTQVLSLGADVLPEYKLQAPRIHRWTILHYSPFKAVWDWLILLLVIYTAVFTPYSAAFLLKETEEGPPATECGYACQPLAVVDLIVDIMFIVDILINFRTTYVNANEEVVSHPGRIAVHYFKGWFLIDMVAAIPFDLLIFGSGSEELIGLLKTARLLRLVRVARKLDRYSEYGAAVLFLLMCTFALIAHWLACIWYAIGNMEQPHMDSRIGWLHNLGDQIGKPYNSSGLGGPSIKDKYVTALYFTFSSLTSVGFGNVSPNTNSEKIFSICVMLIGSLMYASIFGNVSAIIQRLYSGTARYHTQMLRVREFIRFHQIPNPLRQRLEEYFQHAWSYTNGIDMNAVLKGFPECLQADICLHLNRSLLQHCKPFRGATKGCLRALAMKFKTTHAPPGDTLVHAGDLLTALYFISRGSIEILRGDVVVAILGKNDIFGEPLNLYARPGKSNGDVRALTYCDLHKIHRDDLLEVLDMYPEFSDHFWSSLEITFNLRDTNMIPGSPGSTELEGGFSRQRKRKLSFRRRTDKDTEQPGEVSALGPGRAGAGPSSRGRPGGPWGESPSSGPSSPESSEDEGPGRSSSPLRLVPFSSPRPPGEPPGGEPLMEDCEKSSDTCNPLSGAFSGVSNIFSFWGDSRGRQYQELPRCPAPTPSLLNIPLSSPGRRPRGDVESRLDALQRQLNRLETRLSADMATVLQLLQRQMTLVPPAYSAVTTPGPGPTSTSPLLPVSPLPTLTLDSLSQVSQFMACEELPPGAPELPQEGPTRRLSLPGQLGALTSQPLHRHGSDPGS
Chain of Cytochrome P450 3A4 (P08684 whole entry): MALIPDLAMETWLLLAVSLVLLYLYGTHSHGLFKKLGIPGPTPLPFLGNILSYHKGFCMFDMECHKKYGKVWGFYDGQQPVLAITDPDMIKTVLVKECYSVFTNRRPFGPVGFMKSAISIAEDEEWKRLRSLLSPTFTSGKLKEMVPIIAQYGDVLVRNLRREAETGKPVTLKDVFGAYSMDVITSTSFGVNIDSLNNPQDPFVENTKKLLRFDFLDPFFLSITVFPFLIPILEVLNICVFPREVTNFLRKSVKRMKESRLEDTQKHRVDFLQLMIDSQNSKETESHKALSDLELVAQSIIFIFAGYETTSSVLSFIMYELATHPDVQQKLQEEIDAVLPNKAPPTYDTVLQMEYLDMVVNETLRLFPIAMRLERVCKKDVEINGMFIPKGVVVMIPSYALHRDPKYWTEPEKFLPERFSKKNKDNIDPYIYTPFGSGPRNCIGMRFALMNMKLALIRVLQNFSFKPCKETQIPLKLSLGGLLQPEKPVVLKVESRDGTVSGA
Chain of Cytochrome P450 2D6 (P10635 whole entry): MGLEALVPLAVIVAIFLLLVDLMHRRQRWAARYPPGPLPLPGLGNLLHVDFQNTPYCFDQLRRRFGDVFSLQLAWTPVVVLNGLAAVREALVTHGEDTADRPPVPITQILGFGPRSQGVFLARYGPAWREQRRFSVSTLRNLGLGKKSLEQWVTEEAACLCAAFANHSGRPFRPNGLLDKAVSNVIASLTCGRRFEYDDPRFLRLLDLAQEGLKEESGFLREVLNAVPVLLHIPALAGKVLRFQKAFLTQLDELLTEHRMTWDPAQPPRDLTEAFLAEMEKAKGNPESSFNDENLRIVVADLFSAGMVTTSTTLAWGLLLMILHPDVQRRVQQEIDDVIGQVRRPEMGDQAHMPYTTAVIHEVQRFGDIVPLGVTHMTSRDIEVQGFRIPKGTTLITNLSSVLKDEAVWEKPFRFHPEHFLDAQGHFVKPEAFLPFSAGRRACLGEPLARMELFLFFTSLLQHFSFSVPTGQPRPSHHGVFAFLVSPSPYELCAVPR
Chain of Cytochrome P450 2C19 (P33261 whole entry): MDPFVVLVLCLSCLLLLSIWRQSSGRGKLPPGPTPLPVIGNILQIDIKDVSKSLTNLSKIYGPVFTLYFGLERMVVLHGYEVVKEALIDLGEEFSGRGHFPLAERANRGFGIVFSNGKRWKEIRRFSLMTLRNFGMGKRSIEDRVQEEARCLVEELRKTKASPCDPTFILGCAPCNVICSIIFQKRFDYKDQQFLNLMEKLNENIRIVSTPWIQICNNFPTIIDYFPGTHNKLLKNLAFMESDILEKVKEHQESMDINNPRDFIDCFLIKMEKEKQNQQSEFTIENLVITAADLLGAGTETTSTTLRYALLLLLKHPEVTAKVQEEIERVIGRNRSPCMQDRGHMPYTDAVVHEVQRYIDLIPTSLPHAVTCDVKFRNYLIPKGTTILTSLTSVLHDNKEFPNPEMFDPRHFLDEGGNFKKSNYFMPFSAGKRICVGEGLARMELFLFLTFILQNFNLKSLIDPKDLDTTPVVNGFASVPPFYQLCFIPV

For `O=C(Nc1ccccc1-c1cn2c(CN3CCNCC3)csc2n1)c1cnc2ccccc2n1`, the IC50 [1] was 2.83 µM, the Activity (Mus musculus [2]) was “Non-toxic” and the Activity (Salmonella typhimurium [3]) was “Non-toxic”. The Activity (Mus musculus [4]) was “Active”, the Activity (Salmonella typhimurium [5]) was “Non-toxic” and the Activity (Mus musculus [6]) was “Active”. The Activity (Mus musculus [7]) was “Active”, the bioavailability [8] was 25% and the Activity (Mus musculus [9]) was “Active”. For the same molecule, the half-life [10] was 8.4 h, the Activity (Mus musculus [11]) was “Active” and the Activity (Mus musculus [12]) was “Active”. For the same molecule, the Activity (Cytochrome P450 2D6) was “Not Active”, the Activity (Cytochrome P450 2C19) was “Not Active” and the Activity (Mus musculus [13]) was “Active”. The Activity (Salmonella typhimurium [14]) was “Non-toxic”, the Activity (Rattus norvegicus [15]) was “Active” and the Activity (Salmonella typhimurium [16]) was “Non-toxic”. For the same molecule, the Activity (Rattus norvegicus [17]) was 20%, the Activity (Mus musculus [18]) was “Active” and the half-life [19] was 5 h. The IC50 [20] was > 10 µM, the Activity (Mus musculus [21]) was “Active” and the Activity (Cytochrome P450 3A4) was “Not Active”. For the same molecule, the IC50 [22] was 3.37 µM and the Activity (Rattus norvegicus [23]) was “Active”.
